Assay outcomes from PubChem.
In the library only some 2.6% were active in any assay of this set; here they are far more common.
EP2 modulator – EP2 receptor modulators, cAMP readout, primary screen, cell-based, HTRF cAMP, PGE2 stimulation; Prostaglandin E2 receptor EP2 subtype (Homo sapiens), P43116; EP2-expressing cells, cAMP HTRF FRET, PGE2 co-stimulation; induction, % at 25 µM; hit rate 0.83% among 260,000; AID 940, 2007;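 active = compounds whose cAMP rise, as percent of the full-agonist control response, exceeds 60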;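 note: rat C6 glioma line stably carrying human EP2 under a CMV promoter; the protocol text gives 20 µM as final concentration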
Target sequence (P43116 whole entry, looked up): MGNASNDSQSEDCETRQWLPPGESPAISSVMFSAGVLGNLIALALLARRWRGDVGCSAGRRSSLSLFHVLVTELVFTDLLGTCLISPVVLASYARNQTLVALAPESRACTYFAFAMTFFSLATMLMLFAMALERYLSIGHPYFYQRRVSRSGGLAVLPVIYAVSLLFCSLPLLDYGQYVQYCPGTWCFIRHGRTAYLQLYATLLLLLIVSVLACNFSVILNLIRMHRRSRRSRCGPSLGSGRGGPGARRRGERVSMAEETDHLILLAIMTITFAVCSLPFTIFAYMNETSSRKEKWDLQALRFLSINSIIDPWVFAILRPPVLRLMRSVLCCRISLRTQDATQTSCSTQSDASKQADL
MC4R antag cAMP – MC4R antagonists of cAMP signaling, primary screen, cell-based, TR-FRET, antagonist arm of biased-ligand search; Melanocortin receptor 4 (Homo sapiens), P32245; MC4R-expressing cells, MTII-stimulated cAMP, LANCE TR-FRET; inhibition, % at 6.5 µM; hit rate 0.48% among 360,000; AID 540295, 2011;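 active = inhibition above its plate's cutoff, the mean of tested wells on that plate plus 3 SD, cut at about 29% in these data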
Target sequence (P32245 whole entry, looked up): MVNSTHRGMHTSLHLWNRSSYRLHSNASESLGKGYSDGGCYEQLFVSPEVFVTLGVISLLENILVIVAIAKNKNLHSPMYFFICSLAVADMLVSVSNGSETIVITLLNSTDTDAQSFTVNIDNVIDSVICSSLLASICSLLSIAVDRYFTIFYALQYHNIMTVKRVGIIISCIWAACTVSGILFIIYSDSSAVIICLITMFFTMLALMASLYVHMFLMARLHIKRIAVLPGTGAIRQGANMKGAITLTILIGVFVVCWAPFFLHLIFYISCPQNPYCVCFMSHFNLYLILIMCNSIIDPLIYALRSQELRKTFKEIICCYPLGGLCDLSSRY
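Material: human MC4R-expressing U2OS cells. Probe or stimulus: Melanotan II challenge. Dosing: 6.5 µM single dose. Times: 30-min compound, 1-h challenge, 1-h detection, room temperature. Technique: TR-FRET with Eu-cAMP and labeled anti-cAMP, 671 nm. Replication: singlicate.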
Granule exo inh – LAMP-1 surface exposure blockers, TALL-104 cells – cell-based, flow cytometry, MLPCN library, primary screen. AID 651702, 2012. TALL-104 LAMP-1 surface exposure; cells stimulated with thapsigargin and PMA. inhibition, % at 10 µM. hit rate 0.66% among 360,000;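 active = inhibition above about 55%, limit read from the data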
EP2 antag – human EP2 receptor antagonists, primary screen, TR-FRET cAMP, C6 glioma cells; inhibition, % at 25 µM; hit rate 0.52% among 260,000; C6 glioma cells expressing human EP2; cells stimulated with saturating PGE2;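 active = percent inhibition above 40 after rounding to a whole number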;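 note: rat C6 glioma host cells with rolipram phosphodiesterase inhibitor present; the protocol text gives 20 µM as final concentration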
T cell modulator – modulators of CD8 T cell-vesicle binding, primary screen, mouse 2C CD8+ T cells, flow cytometry. AID 2052, 2009. response (vesicle binding), % at 7 µM. hit rate 0.068% among 330,000. 2C CD8+ T cell-vesicle binding; active compounds read low;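 active = response, share of CD8 T cells binding vesicles, and their 90th percentile fluorescence all below set limits, cut at about 80% in these data, passing the limit was not always enough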;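 note: values below 100% mean blocked vesicle binding to the CD8+ T cells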
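Material: murine 2C transgenic CD8+ T lymphocytes / Also added: QL9-peptide-loaded Drosophila micro-vesicles bearing Ld, ICAM-1 and B7-1 / Schedule: binding step 1.5 h, 37 °C, antibody labelling 20 min, ice / Signal: flow cytometry, PE anti-B7-1 (FL2) versus Alexa647 anti-CD8 (FL8), PFA-fixed / Evaluation: percent CD8+ FL2 mean versus row control / Benchmarks: naked versus QL9-loaded vesicles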
MC4R barr agon – MC4R agonists recruiting beta-arrestin, primary screen, cell-based, luminescence, agonist arm of biased-ligand search | Melanocortin receptor 4 (Homo sapiens), P32245 | U2OS MC4R beta-arrestin complementation; percent of melanotan II response, DMSO zero | activation, % at 8.9 µM | hit rate 0.98% among 360,000 | AID 540308, 2011;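 active = activation above a per-plate cutoff, the mean activation of sample wells on that plate plus 3 SD, cut at about 8% in these data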
MC4R barr conf – MC4R beta-arrestin agonists, retest, confirmation, cell-based, luminescence, U2OS | shares compounds with MC4R barr agon | U2OS MC4R beta-arrestin recruitment; scaled DMSO 0%, Melanotan II 100% | activation, % at 8.9 µM | hit rate 31% among 2,400;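 active = mean activation across replicates above the hit cutoff set in the earlier primary screen, cut at about 8% in these data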
MOR DOR agonist – agonists of MOR-DOR heterodimerization, counter-screen for MC4R biased agonist project, cell-based, luminescence; shares compounds with MC4R barr agon; U2OS PathHunter beta-arrestin, beta-gal luminescence; percent of deltorphin B response, DMSO zero; activation, % at 9.2 µM; hit rate 5.8% among 2,400; AID 602194, 2012;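 active = mean activation across replicates exceeds the hit threshold derived in the earlier primary screen, cut at about 18% in these data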
Numbers stand for hits; n = inactive; u = inconclusive; x = no result given.

SMILES	EP2 modulator	MC4R antag cAMP	Granule exo inh	EP2 antag	T cell modulator	MC4R barr agon	MC4R barr conf	MOR DOR agonist
CCOc1cccc(C(=O)Nc2ccc(NC(=O)c3cc4ccccc4o3)c(OC)c2)c1	x	n	n	x	n	12	34	30
O=C1COc2ccc(C(=O)COC(=O)c3sc4ccccc4c3Cl)cc2N1	n	n	n	n	n	11.6	n	n
COc1cc(C(=O)Nc2nnc(Cc3ccccc3)s2)cc(OC)c1OC	x	n	n	x	n	n	x	x
Cc1ccccc1OCc1n(CC(=O)OC2CC(C)CCC2C(C)C)c2ccccc2[n+]1C (stereo not drawn)	n	n	90.4	n	n	23.2	41.2	27.3
O=C(O)CSCC(=O)N1CCN(c2nc3cc(Cl)ccc3s2)CC1	x	n	n	x	n	n	x	x
CCN(CC)S(=O)(=O)c1ccc(N2CCOCC2)c(NC(=O)c2ccc(F)cc2)c1	n	n	n	n	n	n	x	x
O=S(=O)(c1cccnc1)N1CCn2cccc2C1c1ccccc1F (stereo not drawn)	x	n	n	x	n	n	x	x
COCCCn1c(=O)/c(=C\c2ccc(OC(F)F)c(OC)c2)s/c1=C(/C#N)C(N)=O	n	n	n	n	n	11.9	n	n
O=C(O)c1ccc(-c2ccc(Cl)cc2Cl)o1	n	n	n	n	n	n	x	x
COc1cc(OC)cc(C(=O)OCC(=O)NC(c2ccccc2)c2ccccc2)c1	x	n	n	x	n	13	n	n
COc1ccccc1C(CCNCc1ccc(N(C)C)cc1)c1ccc(OC(C)C)cc1 (stereo not drawn)	x	n	n	x	n	13	n	29
CCCc1ccc(OCc2nc(-c3ccc(NC(=O)c4cccs4)cc3)no2)cc1	n	n	n	n	n	n	x	x
O=C(NCCN1C(=O)S/C(=C\c2ccc(Cl)c(Cl)c2)C1=O)c1cnccn1	n	n	n	n	n	n	x	x
Cc1cccc(N(CC(=O)NCc2ccco2)C(=O)CCC(=O)Nc2ccccn2)c1C	x	n	n	x	n	n	x	x
COc1ccc(NC(=O)c2oc3ccccc3c2C)c(OC)c1	n	n	n	n	n	13.7	n	n
CCc1cc2cccc(C)c2nc1SCC(=O)c1ccc(NC(C)=O)cc1	n	n	n	n	n	10	n	n
S=C(Nc1cc(Cl)cc(Cl)c1)NC1CCN(Cc2ccccc2)CC1	x	n	n	x	n	13.1	n	21.7
CCOc1ccc(-c2cc(NC(=O)Cn3ncc4c3-c3ccccc3OC4)on2)cc1OCC	n	n	n	n	n	16.4	n	n
O=S(=O)(c1ccc2nc(-c3ccccc3)[nH]c2c1)N1CCN(c2cccc(Cl)c2)CC1	n	n	n	n	n	15	n	n
COc1cccc(-c2ccc(C#N)c(SCC(=O)NCCc3cccc(Cl)c3)n2)c1	n	n	n	n	n	13.0	18.0	20.2
C[C@H]1COC(=O)CCC/C=C\C[C@H](CC(=O)N(CCO)Cc2ccccc2)C(=O)N1	x	n	n	x	n	n	x	x
C[C@H](CCC(=O)O)[C@H]1CC[C@H]2[C@@H]3CC[C@@H]4C[C@H](O)CC[C@]4(C)[C@H]3C[C@H](O)[C@]12C	x	n	n	n	n	n	x	x
Cc1ccc2c(c1)c1c(n2CC(O)Cn2c(C)nc3ccccc32)CCCC1 (stereo not drawn)	n	n	n	n	n	9.6	n	n
Cc1ccccc1/C=N/n1c(-c2cc(-c3ccccc3)n[nH]2)n[nH]c1=S	n	n	n	n	n	13	n	n
Cc1cccc(C(O)c2cnc(C)n2Cc2ccccc2)c1 (stereo not drawn)	x	n	n	x	x	n	x	x
SMILES	EP2 modulator	MC4R antag cAMP	Granule exo inh	EP2 antag	T cell modulator	MC4R barr agon	MC4R barr conf	MOR DOR agonist
O=C(Cc1ccccc1F)Nc1nc(-c2ccc(F)c(F)c2)cs1	x	n	n	x	n	n	x	x
COc1cc(C(=O)OCC(=O)Nc2cc(C)on2)ccc1OCc1ccccc1Cl	n	n	n	n	n	18	n	n
Cc1ccc2cc(-c3noc(-c4ccccc4F)n3)c(=O)[nH]c2c1	n	x	x	n	x	x	x	x
Clc1cccc(N/N=C/c2ccc(N3CCOCC3)s2)c1	n	n	n	n	n	n	x	x
CCOc1cccc2cc(C(=O)N3CCc4ccccc43)c(=O)oc12	n	n	n	n	n	n	x	x
COc1ccc2oc(-c3ccc(C)c(NC(=O)c4ccc(N5CCOCC5)c([N+](=O)[O-])c4)c3)nc2c1	n	n	n	n	n	10.7	n	n
Cc1ccc(Sc2nnc(-c3ccccc3)cc2C#N)cc1	n	n	n	n	n	13.0	n	n
CC1CC(C)(C)CC2(C1)NC(=O)N(CC(=O)OCc1ccc(Br)cc1)C2=O (stereo not drawn)	x	n	n	x	x	14	n	n
O=C(Nc1ccc(N2CCN(C(=O)c3ccccc3)CC2)cc1)c1cccs1	x	n	n	x	n	n	x	x
Cc1ccc2c(Cl)cc(Cl)c(OCC(=O)Nc3ccc(C)c(S(=O)(=O)N(C)C)c3)c2n1	n	x	x	n	n	x	x	x
CCOC(=O)c1[nH]cnc1C(=O)Nc1cccc(Cl)c1	n	n	n	n	n	n	x	x
COCCCn1c(=O)/c(=C\c2ccccc2OC(F)F)s/c1=C(/C#N)C(N)=O	n	n	n	n	n	n	x	x
CN1C(=S)SC(C)(NO)C1(C)C (stereo not drawn)	n	n	n	n	n	n	x	x
CN(Cc1ccccc1)C(=S)NC(=O)c1ccc(-c2ccccc2)cc1	n	n	n	n	n	28	n	n
C/C(=N\NC(=O)Nc1ccccc1)c1ccc2ccccc2c1	n	n	n	n	n	21	n	n
CC(C)Oc1ccc(/C=C/C(=O)NCC2COc3ccccc3O2)cc1 (stereo not drawn)	n	n	n	n	n	10.3	n	n
O=C(Nc1nnc(CC(c2ccccc2)c2ccccc2)s1)c1ccco1	n	n	n	n	n	19.9	n	n
Cc1ccc(N2N=C(c3ccc(Br)cc3)CCC2=O)cc1	n	n	n	n	n	n	x	x
CCOC(=O)/C(=N\Nc1ccc(C(C)=O)cc1)c1csc(Nc2ccccc2)n1	n	n	n	n	n	21.0	13.1	n
COc1cccc(N2C(=O)C3C(C2=O)C2C=CC3C23CC3)c1 (stereo not drawn)	n	n	n	n	n	n	x	x
COC(=O)c1c(NC(=O)c2cccc([N+](=O)[O-])c2)sc(C(N)=O)c1C	n	n	u	n	n	12	n	n
